Measurements reported in ChEMBL document CHEMBL1138530 (Antimicrob Agents Chemother, 2007).
Converted amounts (≈) assume the structure as drawn.

Tests used:
Homo sapiens [1] = test: Distributional clearance in HIV1 infected human at 150 mg, po; type: ADME, organism-based; conditions: in vivo
Outline: (§1)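 Single oral dose to HIV-infected adults, six per cohort; plasma sampled 0–48 h and days 3–24. Heparinized plasma, internal-standard spiked, acetonitrile-precipitated, assayed by reverse-phase LC-MS/MS (MRM 583.3→455.2); ranges 20.0–16,000 ng/ml (75 mg) or 100–60,000 ng/ml (150, 250 mg). Oral two-compartment linear model with absorption lag fit by maximum likelihood then Bayesian estimation.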

[2] = Half life in HIV1 infected human at 250 mg, po; type: ADME, organism-based; conditions: in vivo; outline: as §1
[3] = tested on: Human immunodeficiency virus 1; test: Antiviral activity against HIV1 infected in human assessed as growth/production of uninfected CD4 cells at 250 mg, po; type: functional
Outline: (§2)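 Randomized, double-blind, placebo-controlled trial; HIV-infected adults (CD4 >200 cells/mm3, plasma viral load 5,000–250,000 copies/ml, no antiretrovirals ≥4 weeks), six per cohort, single oral dose. Plasma HIV RNA sampled predose through day 24. Viral-dynamic model (uninfected/infected CD4, virus; Hill-type inhibition of new infection by plasma concentration) fit by maximum likelihood then Bayesian estimation, pharmacokinetic parameters held fixed.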

[4] = tested on: Human immunodeficiency virus 1; test: Antiviral activity against HIV1 infected in human assessed as inhibition of viral replication at 150 mg, po; type: functional, organism-based; outline: as §2
[5] = tested on: Human immunodeficiency virus 1; test: Antiviral activity against HIV1 infected in human assessed as rate at which virus infects CD4 cells at 250 mg, po; type: functional; outline: as §2
[6] = tested on: Human immunodeficiency virus 1; test: Antiviral activity against HIV1 infected in human assessed as clearance rate of virions at 250 mg, po; type: functional; outline: as §2
[7] = Half life in po dosed human; type: ADME, organism-based; conditions: in vivo
[8] = tested on: Human immunodeficiency virus 1; test: Antiviral activity against HIV1 infected in human assessed as growth/production of uninfected CD4 cells at 75 mg, po; type: functional; outline: as §2
Homo sapiens [9] = test: Effect of CD4 cell count in HIV1 infected human at 150 mg, po after 10 days; type: functional
Outline: (§3)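 CD4 cell count change from baseline 10 days after a single oral dose in HIV-infected adults (baseline CD4 >200 cells/mm3), six per cohort, placebo-controlled double-blind design; tested by dose and over time.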

[10] = Apparent oral clearance in HIV1 infected human at 75 mg, po; type: ADME, organism-based; conditions: in vivo; outline: as §1
[11] = tested on: Human immunodeficiency virus 1; test: Antiviral activity against HIV1 assessed as inhibition of release of CA/p24 from CA-SP1/p25 at 37.8 nM by MAGI assay; type: functional; conditions: Human immunodeficiency virus 1, MAGI
Homo sapiens [12] = test: Distributional clearance in HIV1 infected human at 75 mg, po; type: ADME, organism-based; conditions: in vivo; outline: as §1
Homo sapiens [13] = test: Effect of CD4 cell count in HIV1 infected human at 250 mg, po after 10 days; type: functional; outline: as §3
Homo sapiens [14] = test: Distributional clearance in HIV1 infected human at 250 mg, po; type: ADME, organism-based; conditions: in vivo; outline: as §1
[15] = tested on: Human immunodeficiency virus 1; test: Antiviral activity against HIV1 infected in human assessed as number of new virions produced by infected CD4 cell at 75 mg, po; type: functional; outline: as §2
[16] = tested on: Human immunodeficiency virus 1; test: Antiviral activity against HIV1 infected in human assessed as inhibition of viral replication at 75 mg, po; type: functional, organism-based; outline: as §2
[17] = tested on: Human immunodeficiency virus 1; test: Antiviral activity against HIV1 infected in human assessed as death rate constant of infected CD4 cells at 250 mg, po; type: functional
Outline: (§4)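 Randomized, double-blind, placebo-controlled trial in HIV-infected adults (CD4 >200 cells/mm3, plasma viral load 5,000–250,000 copies/ml, off antiretrovirals ≥4 weeks), six per cohort, single oral dose. Plasma drug levels measured by LC-MS/MS; HIV RNA sampled to day 24. Parameters from a viral-dynamic model (Hill-type inhibition of new CD4 infection) fit per subject by maximum likelihood then Bayesian estimation; reported as mean (%CV).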

[18] = tested on: Human immunodeficiency virus 1; test: Antiviral activity against HIV1 infected in human assessed as rate at which virus infects CD4 cells at 75 mg, po; type: functional; outline: as §2
[19] = tested on: Human immunodeficiency virus 1; test: Antiviral activity against HIV1 infected in human assessed as logarithmic reduction in HIV RNA copies at 150 mg, po relative to baseline; type: functional
Outline: (§5)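 Randomized, double-blind, placebo-controlled single oral dose in HIV-infected adults (CD4 >200 cells/mm3, viral load 5,000–250,000 copies/ml, off therapy ≥4 weeks), six per cohort. Plasma HIV RNA at screening, predose, 6–48 h and days 3–24; maximum observed log10 drop from baseline per patient, averaged by dose, compared by ANOVA.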

[20] = tested on: Human immunodeficiency virus 1; test: Antiviral activity against HIV1 infected in human assessed as rate at which virus infects CD4 cells at 150 mg, po; type: functional; outline: as §2
[21] = Half life in HIV1 infected human at 150 mg, po; type: ADME, organism-based; conditions: in vivo; outline: as §1
Homo sapiens [22] = test: Toxicity in HIV1 infected human assessed as mortality at 75 to 250 mg, po; type: organism-based; conditions: in vivo
Outline: (§6)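 Safety monitoring of HIV-infected adults given a single oral dose or placebo (randomized, double-blind, six per cohort), followed to day 24 for adverse events, serious adverse events and deaths.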

[23] = Apparent oral clearance in HIV1 infected human at 150 mg, po; type: ADME, organism-based; conditions: in vivo; outline: as §1
[24] = tested on: Human immunodeficiency virus 1; test: Antiviral activity against HIV1 infected in human assessed as maximum rate of viral replication measured as logarithmic viral copies at 150 mg, po; type: functional; outline: as §2
[25] = tested on: Human immunodeficiency virus 1; test: Antiviral activity against HIV1 infected in human assessed as death rate constant of uninfected CD4 cells at 150 mg, po; type: functional; outline: as §4
[26] = tested on: Human immunodeficiency virus 1; test: Antiviral activity against HIV1 infected in human assessed as number of new virions produced by infected CD4 cell at 150 mg, po; type: functional; outline: as §2
[27] = tested on: Human immunodeficiency virus 1; test: Antiviral activity against HIV1 infected in human assessed as death rate constant of uninfected CD4 cells at 75 mg, po; type: functional; outline: as §4
Homo sapiens [28] = test: Tlag in HIV1 infected human at 75 mg, po; type: ADME, organism-based; conditions: in vivo; outline: as §1
Homo sapiens [29] = test: Effect of CD4 cell count in HIV1 infected human at 75 mg, po after 10 days; type: functional; outline: as §3
Plasma = test: Stability in human plasma; type: ADME, cell-free
[30] = tested on: Human immunodeficiency virus 1; test: Antiviral activity against HIV1 infected in human assessed as logarithmic reduction in HIV RNA copies at 75 mg, po relative to baseline; type: functional; outline: as §5
[31] = tested on: Human immunodeficiency virus 1; test: Antiviral activity against HIV1 infected in human assessed as death rate constant of infected CD4 cells at 150 mg, po; type: functional; outline: as §4
Homo sapiens [32] = test: Tlag in HIV1 infected human at 150 mg, po; type: ADME, organism-based; conditions: in vivo; outline: as §1
[33] = tested on: Human immunodeficiency virus 1; test: Antiviral activity against HIV1 infected in human assessed as number of new virions produced by infected CD4 cells at 250 mg, po; type: functional; outline: as §2
Homo sapiens [34] = test: Toxicity in HIV1 infected human assessed as incidence of adverse effect at 75 to 250 mg, po; type: organism-based; conditions: in vivo; outline: as §6
Homo sapiens [35] = test: Tlag in HIV1 infected human at 250 mg, po; type: ADME, organism-based; conditions: in vivo; outline: as §1
[36] = tested on: Human immunodeficiency virus 1; test: Antiviral activity against HIV1 infected in human assessed as death rate constant of uninfected CD4 cells at 250 mg, po; type: functional; outline: as §4
[37] = tested on: Human immunodeficiency virus 1; test: Antiviral activity against HIV1 infected in human assessed as clearance rate of virions at 75 mg, po; type: functional; outline: as §2
[38] = tested on: Human immunodeficiency virus 1; test: Antiviral activity against HIV1 infected in human assessed as maximum rate of viral replication measured as logarithmic viral copies at 250 mg, po; type: functional; outline: as §2
[39] = tested on: Human immunodeficiency virus 1; test: Antiviral activity against HIV1 infected in human assessed as clearance rate of virions at 150 mg, po; type: functional; outline: as §2
[40] = Half life in HIV1 infected human at 75 mg, po; type: ADME, organism-based; conditions: in vivo; outline: as §1
[41] = tested on: Human immunodeficiency virus 1; test: Antiviral activity against HIV1 infected in human assessed as inhibition of viral replication at 250 mg, po; type: functional, organism-based; outline: as §2
[42] = tested on: Human immunodeficiency virus 1; test: Antiviral activity against HIV1 infected in human assessed as death rate constant of infected CD4 cells at 75 mg, po; type: functional; outline: as §4
[43] = tested on: Human immunodeficiency virus 1; test: Antiviral activity against HIV1 infected in human assessed as maximum rate of viral replication measured as logarithmic viral copies at 75 mg, po; type: functional; outline: as §2
[44] = tested on: Human immunodeficiency virus 1; test: Antiviral activity against HIV1 infected in human assessed as growth/production of uninfected CD4 cells at 150 mg, po; type: functional; outline: as §2
[45] = Apparent oral clearance in HIV1 infected human at 250 mg, po; type: ADME, organism-based; conditions: in vivo; outline: as §1
[46] = tested on: Human immunodeficiency virus 1; test: Antiviral activity against HIV1 infected in human assessed as logarithmic reduction in HIV RNA copies at 250 mg, po relative to baseline; type: functional; outline: as §5

C=C(C)[C@@H]1CC[C@]2(C(=O)O)CC[C@]3(C)[C@H](CC[C@@H]4[C@@]5(C)CC[C@H](OC(=O)CC(C)(C)C(=O)O)C(C)(C)[C@@H]5CC[C@]43C)[C@@H]12 [BEVIRIMAT]
CLd (Homo sapiens [1]): 0.48 L/h
half-life [2]: 62.1 h
Activity [3]: 1856.6 mL/h
EC50 [4]: 0.35 ng/mL (≈ 0.598 nM)
Activity [5]: 0.0349 h⁻¹
Activity [6]: 0.024 h⁻¹
half-life [7]: 55 h
Activity [8]: 320.7 mL/h
Activity (Homo sapiens [9]): 121
CL/F [10]: 2.83 mL/min
inhibition at 0.0378 µM [11]: 90%
CLd (Homo sapiens [12]): 0.48 L/h
Activity (Homo sapiens [13]): 104
CLd (Homo sapiens [14]): 0.45 L/h
Activity [15]: 137.8
EC50 [16]: 1.19 ng/mL (≈ 2.03 nM)
Activity [17]: 0.007 h⁻¹
Activity [18]: 0.14 h⁻¹
Activity [19]: -0.47 mL⁻¹
Activity [20]: 0.028 h⁻¹
half-life [21]: 55.1 h
Activity (Homo sapiens [22]): Non-toxic
CL/F [23]: 2.67 mL/min
Activity [24]: 4.59 mL⁻¹
Activity [25]: 0.0012 h⁻¹
Activity [26]: 126
Activity [27]: 0.0031 h⁻¹
Tlag (Homo sapiens [28]): 0.18 h
Activity (Homo sapiens [29]): -15
Stability (Plasma): 95 days
Activity [30]: -0.14 mL⁻¹
Activity [31]: 0.017 h⁻¹
Tlag (Homo sapiens [32]): 0.2 h
Activity [33]: 80.2
Activity (Homo sapiens [34]): Non-toxic
Tlag (Homo sapiens [35]): 0.15 h
Activity [36]: 0.0016 h⁻¹
Activity [37]: 0.008 h⁻¹
Activity [38]: 4.46 mL⁻¹
Activity [39]: 0.071 h⁻¹
half-life [40]: 63.9 h
EC50 [41]: 0.55 ng/mL (≈ 0.94 nM)
Activity [42]: 0.013 h⁻¹
Activity [43]: 5.13 mL⁻¹
Activity [44]: 1340 mL/h
CL/F [45]: 2.83 mL/min
Activity [46]: -0.46 mL⁻¹
